# Screens: PubChem BioAssay, Johns Hopkins Ion Channel Center
# Hits are enriched below; roughly 3.5% of the tested compounds scored in any of these assays.
# RGS4 pot: RGS4 potentiation or activation; HEK293 M3R/inducible RGS4, carbachol calcium flux Fluo4; stronger effect = lower value; actives 0.92% (n = 310,000); B-score at 10 µM; AID 463111;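 active = B-score of the integrated calcium signal more than 4 SD below the library mean, with starting fluorescence not abnormally high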;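 note: negative B-score means reduced calcium response which marks RGS4 activation or potentiation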
#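 Test system: HEK293 cells with stable M3R and inducible RGS4; also added: carbachol at ECmax as muscarinic agonist stimulus; schedule: dye loading 30 min 37 °C, buffer rest 30 min RT; technique: kinetic calcium fluorescence imaging with Fluo4-AM dye, 2 µM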
# RGS4 block: inhibitors of human RGS4 | P49798 | HEK293 M3R/RGS4 inducible, Fluo-4 calcium flux; stronger effect = higher value; triggered by carbachol at its EC20 | B-score at 10 µM | actives 0.45% (n = 310,000);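 active = B-score, a plate-corrected calcium signal, over three deviations above library mean, with baseline fluorescence within five deviations of library mean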;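 note: RGS4 expression induced by doxycycline in cells with stable M3 receptor; B-score is computed from the integrated fluorescence ratio over baseline after carbachol; higher B-score means a larger calcium signal and so more RGS4 inhibition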
# Target sequence (P49798 whole entry, looked up): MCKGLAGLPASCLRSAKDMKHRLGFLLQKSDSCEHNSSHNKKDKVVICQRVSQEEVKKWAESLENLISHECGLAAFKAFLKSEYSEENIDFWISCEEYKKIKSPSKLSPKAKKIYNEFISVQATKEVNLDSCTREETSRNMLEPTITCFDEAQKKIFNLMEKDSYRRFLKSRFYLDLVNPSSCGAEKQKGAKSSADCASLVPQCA
# MrgX1 allo act: human MrgX1 positive allosteric modulation, primary screen | MrgX1-HEK293, Fluo-4 calcium flux, FDSS; stronger effect = higher value | B-score at 10 µM | Q96LB2 | actives 0.63% (n = 310,000);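 active = plate-corrected calcium response at least 3 library SD above typical, normal starting fluorescence, not activating the receptor alone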;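 note: compound read alongside a low EC10 to EC30 dose of BAM8-22 agonist; peak minus trough fluorescence over baseline measured at the second addition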
# Target sequence (Q96LB2 whole entry, looked up): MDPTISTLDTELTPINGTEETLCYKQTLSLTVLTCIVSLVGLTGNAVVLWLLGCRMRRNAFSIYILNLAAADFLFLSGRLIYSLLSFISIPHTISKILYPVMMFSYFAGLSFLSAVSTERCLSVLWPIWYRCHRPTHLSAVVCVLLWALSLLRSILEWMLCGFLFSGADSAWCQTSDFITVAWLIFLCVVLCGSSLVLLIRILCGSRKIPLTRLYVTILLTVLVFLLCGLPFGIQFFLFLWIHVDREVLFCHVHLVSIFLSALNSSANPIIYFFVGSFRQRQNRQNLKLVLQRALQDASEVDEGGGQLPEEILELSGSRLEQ
# MrgX1 antag: human MrgX1 receptor antagonism, primary screen | MRGX1-HEK293 calcium flux, Fluo-4, BAM8-22 antagonism; stronger effect = lower value | AID 588676 | actives 1.3% (n = 310,000) | Q96LB2 | B-score at 10 µM;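 active = calcium-response B-score plate-corrected more than 3 library SD below zero, starting fluorescence within 5 deviations, no agonist response on first addition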;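 note: peak minus trough fluorescence over baseline after final BAM8-22 challenge near maximal dose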
# MrgX1 ag: agonists of human MrgX1 receptor | MrgX1-HEK293 cells, Fluo-4 calcium fluorescence, agonist mode; stronger effect = higher value | B-score at 10 µM | actives 0.44% (n = 310,000);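 active = calcium response B-score plate-corrected fluorescence ratio at least 3 library SD, with starting fluorescence B-score inside 5 SD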
#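 Test system: Stable human MrgX1 HEK293 cell line | Schedule: Overnight plating before 1 h dye loading | Read-out basis: Baseline-normalised fluorescence change ratio, B-scored | Detection: Kinetic calcium dye fluorescence, Fluo-4 NW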
# RGS4 inh valid: RGS4 inhibitor validation; calcium response, % at 10 µM; shares compounds with RGS4 block; HEK293 M3R/RGS4, carbachol calcium Fluo-4 fluorescence; carbachol added at its EC20; 0 = buffer wells, 100 = carbachol control; AID 492999; actives 65% (n = 1,700);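 active = duplicate-averaged calcium response above the buffer-only control mean plus 5 SD of those controls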;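 note: integrated fluorescence ratio F max minus min over baseline F0; higher response in RGS4-induced cells means RGS4 inhibition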
# M3R Ca ctr: non-induced cell nonspecific activity of RGS4 inhibitors. shares compounds with RGS4 block. HEK293 M3R non-induced, carbachol calcium Fluo-4; submaximal (EC20) carbachol stimulus; buffer wells 0%, carbachol control wells 100%. activity (percent), % at 10 µM. actives 20% (n = 1,900); call rule not given here;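 note: RGS4 induction absent so cells express M3R without RGS4; higher means more calcium signal and flags a non-specific hit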
# RGS4 inh ctr2: signal in non-induced cells without carbachol, RGS4 inhibitor counter-screen. shares compounds with RGS4 block. HEK293 M3R/RGS4 non-induced, Fluo-4 calcium, no carbachol; normalised: buffer wells 0%, carbachol wells 100%. calcium response (agonist-mode artifact), % at 10 µM. actives 22% (n = 1,900). AID 493001;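 active = duplicate-averaged calcium rise in uninduced cells above buffer wells' mean plus 5 SD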
# The depositor's hits bear a star; i = inactive; . = not tested or not shown.
SMILES,RGS4 pot,RGS4 block,MrgX1 allo act,MrgX1 antag,MrgX1 ag,RGS4 inh valid,M3R Ca ctr,RGS4 inh ctr2
CNC[C@H](O)c1ccc(O)c(O)c1,i,4.9*,i,i,39*,32%*,57%*,i
O=C(N/N=C/c1ccc(O)cc1)NC12CC3CC(CC(C3)C1)C2,i,5.2*,i,i,i,20%*,58%*,11%*
CCc1nnc(NS(=O)(=O)c2ccc(N=Cc3c(C)[nH]n(-c4ccc(C)c(C)c4)c3=O)cc2)s1,i,i,i,i,i,i,i,i
O=C(CSc1nnc(CNC(=O)c2ccc(F)cc2)o1)NCc1ccc(F)cc1,i,i,i,i,i,.,.,.
COc1ccc(/C=N/NC(=O)c2ccc3c(c2)OCCO3)cc1[N+](=O)[O-],i,i,i,i,i,.,.,.
CCOc1cccc(-c2c(C(=O)N/N=C/c3cccnc3)nnn2-c2nonc2N)c1,i,i,i,i,i,i,i,i
CC(C)(C)N(Cc1nc(-c2ccccc2)no1)C(=O)c1ccc2c(c1)OCO2,i,i,i,i,i,.,.,.
Cc1ccc(-c2cc(-c3ccc(C)o3)nc(N)c2C#N)cc1,i,7*,i,i,i,i,i,i
CCOc1ccc(NCc2nnc(SCc3ccc(Cl)cc3)n2-c2ccccc2)cc1,i,i,i,i,i,.,i,i
CCOC(=O)c1nnn(-c2nonc2N)c1-c1ccc(OC)cc1,i,i,i,i,i,.,.,.
Cc1cc2[nH]c(=O)c(=O)[nH]c2cc1S(=O)(=O)Nc1cccc(Cl)c1C,i,i,i,i,i,.,.,.
N#C/C(=C/c1ccc(O)cc1)C(=O)NCc1ccc(Cl)cc1,i,i,i,i,i,i,i,i
O=C(c1c(F)c(F)c(F)c(F)c1F)N1CCc2ccccc21,i,i,i,i,i,.,.,.
Cc1nc2c(C(=O)NCCC3=CCCCC3)c[nH]n2c(=O)c1Cl,i,17*,i,i,i,52%*,52%*,i
COC(=O)c1cc(=O)n(CCc2ccc(OC)c(OC)c2)c(=Nc2ccc(F)c(Cl)c2)s1,i,5.4*,i,i,i,13%*,i,10%*
COc1cccc(NC(=O)CNC(=O)c2ccc(F)cc2)c1,.,.,i,i,i,.,.,.
Cc1c(/C=N/NC(=O)CNc2ccccc2)c2ccccn2c1C(=O)c1ccccc1,i,i,i,i,i,i,i,16%*
Cc1ccc(-c2ccc(C(=O)NCc3ccccc3)o2)c2ccccc12,i,7*,i,i,i,i,i,i
CN(C(=O)COC(=O)c1ccc2c(c1)OCO2)c1c(N)n(Cc2ccccc2)c(=O)[nH]c1=O,i,i,i,i,i,.,.,.
CC1CCCC(C)N1S(=O)(=O)c1ccc(Cl)cc1 (stereo unspecified),i,i,i,i,i,.,.,.
CCCCC1=CC2=C(c3ccco3)C(=O)C(C)(OC(=O)c3ccc(OC)cc3)C(=O)C2=CN1C1CCCCC1 (stereo unspecified),i,i,i,i,i,i,i,i
Nc1c(C(=O)c2ccccc2)sc2c1c(=O)[nH]c(=O)n2-c1ccccc1,i,i,i,i,i,.,38%*,i
COC(=O)c1cc(=O)n(Cc2ccco2)c(=Nc2ccc(F)c(Cl)c2)s1,i,i,i,i,i,.,i,i
O=C(Nc1ccc2nc3ccccc3nc2c1)c1ccccc1,i,i,i,i,i,.,.,.
C[C@H]1CN=C(Nc2ccccc2)N1CC1CCCCC1,i,i,i,i,i,.,.,.
SMILES,RGS4 pot,RGS4 block,MrgX1 allo act,MrgX1 antag,MrgX1 ag,RGS4 inh valid,M3R Ca ctr,RGS4 inh ctr2
O=C1c2[nH]nc(-c3ccccc3O)c2C(c2ccccc2F)N1Cc1ccco1 (stereo unspecified),i,16*,i,i,i,34%*,40%*,i
COc1ccc(/C=C/C(=O)OCC(=O)NCc2ccco2)cc1OC,i,i,i,i,i,.,.,.
COc1ccc(Nc2cc(Nc3ccccc3)ncn2)cc1,i,i,i,i,i,.,.,.
CCn1c(SCC(=O)Nc2cc(Cl)ccc2OC)nnc1C1CC1,i,i,i,i,i,.,.,.
Cc1nnnn1/C(=C\c1ccccc1)C(=O)OCC(=O)NC1CCCCC1,i,6.4*,i,i,i,12%*,i,9.0%*
COC(=O)c1sc(NC(=O)CSc2nc3cccnc3n2C2CCCCC2)nc1C,i,4.9*,i,i,i,9.5%*,i,i
CCCc1ccc2oc(C(=O)N3CCN(c4cnccn4)CC3)c(C)c2c1,i,i,i,i,i,.,.,.
Nc1ncnc2nc(SCC(=O)Nc3ccccc3F)[nH]c12,i,i,i,i,i,.,.,.
O=C(CN1C(=O)S/C(=C\C=C\c2ccccc2)C1=O)N1CCOCC1,i,8.5*,i,i,i,9.5%*,i,i
CC(=O)Nc1ccc(NC(=O)CC2Nc3cccc4cccc(c34)NC2=O)cc1 (stereo unspecified),i,i,i,i,i,i,i,i
Fc1ccc(Cn2nnnc2CN2CCc3ccccc3C2)cc1,i,i,i,i,i,.,.,.
